# Screening data as filed in PubChem BioAssay.
# In the library only some 3.1% were active in any assay of this set; here they are far more common.
# GPR7 antagonist: human neuropeptides B/W receptor 1 antagonism. P48145. GPR7-expressing cells, fluorescence antagonist assay. inhibition, % at 4.4 µM. 290,000 compounds, 1.1% hits. AID 1861; in the data active means inhibition above about 16%, passing the limit was not always enough;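 further: cells stimulated with the agonist NPW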
# Target sequence (P48145 whole entry, looked up): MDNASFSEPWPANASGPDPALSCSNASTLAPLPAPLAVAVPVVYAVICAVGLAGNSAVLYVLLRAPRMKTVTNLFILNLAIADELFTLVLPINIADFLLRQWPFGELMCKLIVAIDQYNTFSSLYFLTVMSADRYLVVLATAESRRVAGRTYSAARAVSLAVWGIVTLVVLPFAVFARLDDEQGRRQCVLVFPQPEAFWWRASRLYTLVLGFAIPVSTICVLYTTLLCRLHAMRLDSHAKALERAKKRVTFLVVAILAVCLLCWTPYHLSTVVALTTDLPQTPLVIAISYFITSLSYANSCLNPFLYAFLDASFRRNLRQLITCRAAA
# GalR3 antagonist: blocks the human galanin receptor 3; HEK293 GalR3-CNG cAMP membrane potential fluorescence; galR3 body fused to GalR1 C-terminus; inhibition, % at 3 µM; O60755; 360,000 compounds, 0.44% hits; AID 651719;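 active means inhibition above the screen-wide average plus 3 SD, cut at about 13% in these data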;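 further: forskolin and galanin both at EC90 stimulate the cells; cAMP rise reported by CNG channel membrane potential dye signal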
# OX1R antag-1: antagonists of human orexin 1 receptor (OX1R); OX1R-expressing cells, FRET antagonist read-out; inhibition, % at 6.6 µM; O43613; 330,000 compounds, 1.8% hits; in the data active means inhibition mostly above about 38%, no sharp cut-off; inactive means mostly below about 40%
# OX1R antag-2: human HCRTR1 antagonism; O43613; CHO/OX1R cells, Fluo-8 calcium fluorescence, orexin A; inhibition, % at 5 µM; 330,000 compounds, 0.43% hits; AID 434989;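 active means inhibition above its plate's threshold, mean inhibition of all tested compounds on the plate plus 3 SD, cut at about 37% in these data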
# CHO parental Ca: counter-screen for OX1R antagonists: effect in parental CHO cells. 330,000 compounds, 0.63% hits. inhibition, % at 5.6 µM. parental CHO-K1, ATP-induced calcium, Fluo-8 fluorescence;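 active means inhibition above that plate's mean sample inhibition plus 3 SD, cut at about 26% in these data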
#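 Test system: parental CHO cells; detection: calcium-sensitive Fluo-8 fluorescence; evaluation: percent inhibition of calcium signal; also added: ATP as calcium-mobilizing challenge; repeats: one well per compound; control set: ATP-challenged DMSO wells low, unchallenged DMSO wells high; compound: single nominal dose of 5.6 µM per compound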
# A number is an active result; n = inactive; x = no result shown.
SMILES,GPR7 antagonist,GalR3 antagonist,OX1R antag-1,OX1R antag-2,CHO parental Ca
Cc1ccc(CNC(=O)c2ccc(Cl)c(S(N)(=O)=O)c2)n1C,n,n,n,n,n
COCCNc1ncnc2c1cnn2-c1ccc(Cl)cc1,19.8,n,n,n,n
COc1cc(Cl)c(NC2=CC(=O)C(=O)c3ccccc32)c(OC)c1,x,n,33,n,n
O=C(NCC(c1ccco1)N1CCCC1)c1ccc(Cl)c(S(=O)(=O)N2CCc3ccccc32)c1 (stereo not given),x,86.7,n,n,n
COc1cc(OC)cc(C(=O)Nc2ccc(NC(=O)c3ccco3)c(Cl)c2)c1,25,n,n,n,n
Cc1cc(C(=O)CSc2nn3c(=O)c(C(C)(C)C)nnc3s2)c(C)n1C,n,n,n,n,n
CN=C(Nc1cc(C)nn1CCC#N)c1ccc(F)cc1,n,n,n,n,n
Cc1nc2ccc(S(=O)(=O)N(C)CC(=O)NCCc3ccccc3)cc2s1,n,n,n,n,n
Cc1cccc(-n2c(O)c(C=NC3CCS(=O)(=O)C3)c3ccccc3c2=O)c1C (stereo not given),n,n,n,n,n
CCCCCCN1C=CC(=C2C(=O)c3ccccc3C2=O)C=C1,n,n,n,n,n
O=S(=O)(c1ccc(N2CCCC2)cc1)C(F)(F)F,n,n,n,n,40
COc1ccc(NC(=O)[C@@H]2CC=C[C@@H]3CCN(Cc4ccccc4)C(=O)[C@@H]32)cc1,x,n,n,n,n
CC1(NC(=O)c2cccc(S(=O)(=O)N3CCN(c4ccc(F)cc4)CC3)c2)CCS(=O)(=O)C1 (stereo not given),x,n,n,n,n
COc1ccc(CCNc2nc(-c3ccc(O)cc3)cs2)cc1OC,n,n,32,61,58
COC(=O)CC1C(=O)NCCN1C(=O)c1cc(OC)c(OC)cc1OC (stereo not given),n,n,n,n,30
CCC(C)CCN1C(N(C)C)=NC[C@@H]1CC(C)C (stereo not given in full),x,n,n,n,n
Cn1cccc1C(=O)OCC(=O)NNC(=O)c1ccc([N+](=O)[O-])cc1,x,n,n,n,n
COc1ccc(CNC(=O)C2CCC(=O)N(CCCN3CCCC3=O)C2)cc1 (stereo not given),n,n,n,n,n
CCOc1ccc(N(C)c2ccc(/C=C3/SC(=S)NC3=O)cc2)cc1,n,n,n,33,26
CCOC(=O)c1oc2ccccc2c1COC(=O)CNC(=O)c1ccccc1OC,x,n,67.6,n,n
CCOc1ccc(C(CC(=O)O)NC(=O)C2c3ccccc3Oc3ccccc32)cc1 (stereo not given),n,n,n,n,n
CN(C)CCCN1C(=O)c2cccc3c([N+](=O)[O-])ccc(c23)C1=O,n,n,68,n,n
COc1ccc(OC)c(N(CC(=O)NCCSCc2ccco2)S(=O)(=O)c2ccccc2)c1,n,n,51,n,n
CC(C)(C)c1ccc(S(=O)(=O)NC(=O)C2(C)CCN2C(=O)CC2CCCC2)cc1 (stereo not given),x,n,x,x,x
O=C(O)c1ccc(NC(=S)NCc2ccccc2)cc1,n,n,n,n,n
SMILES,GPR7 antagonist,GalR3 antagonist,OX1R antag-1,OX1R antag-2,CHO parental Ca
O=C(Nc1c[nH]c(=O)[nH]c1=O)c1cc([N+](=O)[O-])cc([N+](=O)[O-])c1,n,n,68.6,n,n
CC(C)COC(=O)NCCOC(=O)Nc1cccc(Cl)c1,n,n,n,n,57.3
COc1ccccc1C(=O)Nc1nnc(-c2ccc3c(c2)CCCC3)o1,n,n,67.9,n,n
CC(C)(C)[C@@H]1COC(=O)[C@H](Cc2ccc(F)cc2)C/C=C\C[C@H](CC(=O)N(CCO)Cc2ccccc2)C(=O)N1,x,n,n,n,n
CN(C)CCNc1ccc(-c2nn(C)c(=O)c3ccccc23)cc1[N+](=O)[O-],n,n,42,n,n
C[C@H](CO)N1C[C@H](C)[C@@H](CN(C)Cc2ccc(C(=O)O)cc2)OCCCC[C@H](C)Oc2ccc(NC(=O)CCC(F)(F)F)cc2C1=O,x,n,x,x,x
CSc1nc2c(c(-c3ccc(O)cc3)c1C#N)CCC2,n,n,n,n,48.0
COc1cc(/C=C/C(=O)OCC(=O)Nc2ccccc2Sc2ccc(Cl)cc2)ccc1O,n,n,n,n,62
COc1ccccc1/C=C/CN1CCCC(CO)(Cc2cccc(Cl)c2)C1 (stereo not given),n,n,69,61,34
O=C(NCCn1cc(SCc2ccccc2)c2ccccc21)c1c(F)cccc1F,n,x,n,n,70
O=C(CN1CCOCC1)NNC(=O)c1ccc([N+](=O)[O-])cc1,n,n,43,n,n
O=S(=O)(NCC1CCCO1)c1ccc(-c2ccc(Cl)cc2)cc1 (stereo not given),n,n,n,n,36
O=C(O)c1cccc(NC(=S)N/N=C/c2ccccc2OCc2ccc(Br)cc2)c1,n,n,n,n,42.1
